Assay results as given in the M2OR odorant receptor database.

Assays:
Details in all cases: stereoisomer not certain
UniProt Q7TR71 = target: T1, UniProt Q7TR71
T1 sequence (whole entry): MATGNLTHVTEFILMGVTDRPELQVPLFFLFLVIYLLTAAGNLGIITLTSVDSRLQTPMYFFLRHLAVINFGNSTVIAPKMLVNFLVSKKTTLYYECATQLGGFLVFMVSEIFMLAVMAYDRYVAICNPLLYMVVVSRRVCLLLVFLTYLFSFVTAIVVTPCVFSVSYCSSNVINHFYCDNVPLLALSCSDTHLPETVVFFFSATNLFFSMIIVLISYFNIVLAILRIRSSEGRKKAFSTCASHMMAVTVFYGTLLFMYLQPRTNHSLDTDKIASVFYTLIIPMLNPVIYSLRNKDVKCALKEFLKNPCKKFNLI
Procedure, shortened: (§1)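 Values were gathered from published papers (main text and supplementary material), with extra details requested from the original authors when needed, and checked for typos and inconsistencies. Each receptor–molecule pair is called responsive (active) if the original authors judged the measured signal statistically different from baseline, and non-responsive (inactive) otherwise. Assay methods varied by source, often transient mammalian cell-line luciferase assays. Recorded details include cell line, G-protein, co-transfected protein and tags.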

UniProt Q7TR79 = target: T2, UniProt Q7TR79
T2 sequence (whole entry): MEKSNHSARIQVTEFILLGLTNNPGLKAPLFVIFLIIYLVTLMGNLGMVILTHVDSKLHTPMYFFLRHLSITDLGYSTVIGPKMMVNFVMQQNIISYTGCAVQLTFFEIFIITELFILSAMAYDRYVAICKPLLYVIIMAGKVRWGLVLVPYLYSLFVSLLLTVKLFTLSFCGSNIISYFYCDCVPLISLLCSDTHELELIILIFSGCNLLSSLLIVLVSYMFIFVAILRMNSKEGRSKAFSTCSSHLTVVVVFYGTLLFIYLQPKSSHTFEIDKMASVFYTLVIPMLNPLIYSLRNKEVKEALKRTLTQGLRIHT
Procedure, shortened: as §1

UniProt Q7TRA3 = target: T3, UniProt Q7TRA3
T3 sequence (whole entry): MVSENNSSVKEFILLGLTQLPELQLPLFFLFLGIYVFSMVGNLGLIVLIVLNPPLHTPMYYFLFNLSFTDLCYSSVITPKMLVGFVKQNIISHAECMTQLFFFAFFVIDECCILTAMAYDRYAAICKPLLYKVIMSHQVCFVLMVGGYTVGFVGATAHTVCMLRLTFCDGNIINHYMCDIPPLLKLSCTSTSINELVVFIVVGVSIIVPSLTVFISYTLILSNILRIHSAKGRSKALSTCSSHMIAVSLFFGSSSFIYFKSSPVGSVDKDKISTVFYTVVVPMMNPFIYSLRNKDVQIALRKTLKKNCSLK
Procedure, shortened: as §1

UniProt Q7TRE4 = target: T4, UniProt Q7TRE4
T4 sequence (whole entry): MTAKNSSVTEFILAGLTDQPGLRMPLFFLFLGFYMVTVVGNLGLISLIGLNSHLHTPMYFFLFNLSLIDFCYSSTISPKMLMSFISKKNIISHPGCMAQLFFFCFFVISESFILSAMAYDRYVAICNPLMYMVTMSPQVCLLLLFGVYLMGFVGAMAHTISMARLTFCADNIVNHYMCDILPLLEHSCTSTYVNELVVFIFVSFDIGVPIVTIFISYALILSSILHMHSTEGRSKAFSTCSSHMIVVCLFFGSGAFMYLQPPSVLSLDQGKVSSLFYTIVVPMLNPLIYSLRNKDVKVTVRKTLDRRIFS
Procedure, shortened: as §1

UniProt Q7TRW1 = target: T5, UniProt Q7TRW1
T5 sequence (whole entry): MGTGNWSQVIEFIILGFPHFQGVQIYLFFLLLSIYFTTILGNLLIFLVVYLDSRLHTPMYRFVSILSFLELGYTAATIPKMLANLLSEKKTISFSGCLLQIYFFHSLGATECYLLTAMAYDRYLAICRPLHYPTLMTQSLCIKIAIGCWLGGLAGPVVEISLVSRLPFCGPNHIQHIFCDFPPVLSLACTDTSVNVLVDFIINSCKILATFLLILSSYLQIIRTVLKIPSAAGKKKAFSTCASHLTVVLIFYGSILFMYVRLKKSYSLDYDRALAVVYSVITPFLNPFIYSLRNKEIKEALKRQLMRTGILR
Procedure, shortened: as §1

UniProt Q7TRX0 = target: T6, UniProt Q7TRX0
T6 sequence (whole entry): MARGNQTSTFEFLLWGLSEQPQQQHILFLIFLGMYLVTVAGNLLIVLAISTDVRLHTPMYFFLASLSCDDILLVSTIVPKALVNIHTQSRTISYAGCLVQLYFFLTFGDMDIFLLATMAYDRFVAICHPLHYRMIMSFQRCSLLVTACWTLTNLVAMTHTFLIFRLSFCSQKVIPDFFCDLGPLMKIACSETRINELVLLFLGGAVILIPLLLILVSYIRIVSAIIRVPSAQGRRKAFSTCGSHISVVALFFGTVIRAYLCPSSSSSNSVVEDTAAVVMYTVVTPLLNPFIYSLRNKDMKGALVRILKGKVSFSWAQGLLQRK
Procedure, shortened: as §1

UniProt Q8VEU7 = target: T7, UniProt Q8VEU7
T7 sequence (whole entry): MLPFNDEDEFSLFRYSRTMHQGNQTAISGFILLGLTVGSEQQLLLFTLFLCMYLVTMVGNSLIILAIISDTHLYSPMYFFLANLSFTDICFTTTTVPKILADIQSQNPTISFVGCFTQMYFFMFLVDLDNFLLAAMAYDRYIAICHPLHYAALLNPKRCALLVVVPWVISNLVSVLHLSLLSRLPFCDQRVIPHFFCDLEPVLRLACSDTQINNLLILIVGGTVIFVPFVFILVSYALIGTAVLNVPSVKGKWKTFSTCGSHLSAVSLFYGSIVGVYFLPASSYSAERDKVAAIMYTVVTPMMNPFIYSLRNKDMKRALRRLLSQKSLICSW
Procedure, shortened: as §1

UniProt Q8VF05 = target: T8, UniProt Q8VF05
T8 sequence (whole entry): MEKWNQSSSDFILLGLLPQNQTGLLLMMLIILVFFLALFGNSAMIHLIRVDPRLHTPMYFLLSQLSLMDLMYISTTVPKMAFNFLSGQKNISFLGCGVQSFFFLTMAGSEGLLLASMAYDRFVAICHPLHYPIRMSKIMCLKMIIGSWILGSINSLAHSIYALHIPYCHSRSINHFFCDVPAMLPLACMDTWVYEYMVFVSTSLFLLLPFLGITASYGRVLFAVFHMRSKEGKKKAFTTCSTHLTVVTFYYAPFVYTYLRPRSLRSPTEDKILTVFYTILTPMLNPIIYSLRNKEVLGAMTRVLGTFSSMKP
Procedure, shortened: as §1

UniProt Q7TRM0 = target: T9, UniProt Q7TRM0
T9 sequence (whole entry): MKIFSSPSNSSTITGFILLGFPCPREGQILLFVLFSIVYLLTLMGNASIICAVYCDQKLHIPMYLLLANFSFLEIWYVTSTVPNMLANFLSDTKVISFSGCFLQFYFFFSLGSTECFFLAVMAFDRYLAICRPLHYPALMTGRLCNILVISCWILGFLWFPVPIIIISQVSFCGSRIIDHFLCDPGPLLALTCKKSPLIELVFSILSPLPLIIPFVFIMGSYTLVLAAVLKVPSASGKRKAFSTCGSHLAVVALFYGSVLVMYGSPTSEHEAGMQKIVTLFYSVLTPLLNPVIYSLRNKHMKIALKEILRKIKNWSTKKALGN
Procedure, shortened: as §1

UniProt Q7TRN9 = target: T10, UniProt Q7TRN9
T10 sequence (whole entry): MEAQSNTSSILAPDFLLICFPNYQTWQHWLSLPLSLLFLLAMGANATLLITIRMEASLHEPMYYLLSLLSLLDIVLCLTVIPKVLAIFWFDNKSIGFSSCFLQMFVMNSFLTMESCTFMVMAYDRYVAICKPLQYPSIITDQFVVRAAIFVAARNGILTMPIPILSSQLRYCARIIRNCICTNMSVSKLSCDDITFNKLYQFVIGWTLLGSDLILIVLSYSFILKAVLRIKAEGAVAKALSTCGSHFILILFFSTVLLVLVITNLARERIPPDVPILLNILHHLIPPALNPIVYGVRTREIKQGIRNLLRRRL
Procedure, shortened: as §1

UniProt Q7TRR8 = target: T11, UniProt Q7TRR8
T11 sequence (whole entry): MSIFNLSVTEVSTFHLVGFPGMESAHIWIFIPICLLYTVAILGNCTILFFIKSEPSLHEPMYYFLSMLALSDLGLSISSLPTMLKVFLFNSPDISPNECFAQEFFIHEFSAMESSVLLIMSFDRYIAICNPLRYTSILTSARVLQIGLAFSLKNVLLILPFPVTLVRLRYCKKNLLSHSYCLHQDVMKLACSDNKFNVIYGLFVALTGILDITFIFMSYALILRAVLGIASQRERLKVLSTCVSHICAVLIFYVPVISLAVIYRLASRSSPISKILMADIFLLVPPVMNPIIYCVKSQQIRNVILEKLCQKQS
Procedure, shortened: as §1

SMILES: CC(C)=CCCC(C)=CCO
- odorant receptor agonist call (UniProt Q7TR71): inactive
- odorant receptor agonist call (UniProt Q7TR79): inactive
- odorant receptor agonist call (UniProt Q7TRA3): inactive
- odorant receptor agonist call (UniProt Q7TRE4): inactive
- odorant receptor agonist call (UniProt Q7TRW1): inactive
- odorant receptor agonist call (UniProt Q7TRX0): inactive
- odorant receptor agonist call (UniProt Q8VEU7): inactive
- odorant receptor agonist call (UniProt Q8VF05): inactive

SMILES: CCCCCCCCCC(=O)[O-].[H+]
- odorant receptor agonist call (UniProt Q7TR71): inactive
- odorant receptor agonist call (UniProt Q7TR79): inactive
- odorant receptor agonist call (UniProt Q7TRA3): inactive
- odorant receptor agonist call (UniProt Q7TRE4): inactive
- odorant receptor agonist call (UniProt Q7TRW1): inactive
- odorant receptor agonist call (UniProt Q7TRX0): inactive
- odorant receptor agonist call (UniProt Q8VEU7): inactive
- odorant receptor agonist call (UniProt Q8VF05): inactive

SMILES: CCC(=O)O
- odorant receptor agonist call (UniProt Q7TR71): inactive
- odorant receptor agonist call (UniProt Q7TR79): inactive
- odorant receptor agonist call (UniProt Q7TRA3): inactive
- odorant receptor agonist call (UniProt Q7TRE4): inactive
- odorant receptor agonist call (UniProt Q7TRW1): inactive
- odorant receptor agonist call (UniProt Q7TRX0): inactive
- odorant receptor agonist call (UniProt Q8VEU7): inactive
- odorant receptor agonist call (UniProt Q8VF05): inactive

SMILES: CCc1ccccc1O
- odorant receptor agonist call (UniProt Q7TR79): inactive
- odorant receptor agonist call (UniProt Q7TRX0): inactive

SMILES: OCC=Cc1ccccc1
- odorant receptor agonist call (UniProt Q7TR79): inactive
- odorant receptor agonist call (UniProt Q7TRX0): inactive

SMILES: CCCCOC(=O)C(C)OC(=O)CCC (stereo not given)
- odorant receptor agonist call (UniProt Q7TR71): inactive
- odorant receptor agonist call (UniProt Q7TRA3): inactive
- odorant receptor agonist call (UniProt Q7TRE4): inactive
- odorant receptor agonist call (UniProt Q7TRW1): inactive
- odorant receptor agonist call (UniProt Q8VEU7): inactive
- odorant receptor agonist call (UniProt Q8VF05): inactive

SMILES: CC(=O)Oc1ccccc1
- odorant receptor agonist call (UniProt Q7TR71): inactive
- odorant receptor agonist call (UniProt Q7TR79): inactive
- odorant receptor agonist call (UniProt Q7TRA3): inactive
- odorant receptor agonist call (UniProt Q7TRE4): inactive
- odorant receptor agonist call (UniProt Q7TRW1): inactive
- odorant receptor agonist call (UniProt Q7TRX0): inactive
- odorant receptor agonist call (UniProt Q8VEU7): inactive
- odorant receptor agonist call (UniProt Q8VF05): inactive

SMILES: O=C(O)CCCCCBr
- odorant receptor agonist call (UniProt Q7TR79): inactive
- odorant receptor agonist call (UniProt Q7TRM0): inactive
- odorant receptor agonist call (UniProt Q7TRN9): inactive
- odorant receptor agonist call (UniProt Q7TRR8): inactive
- odorant receptor agonist call (UniProt Q7TRX0): inactive

SMILES: CCCCCO
- odorant receptor agonist call (UniProt Q7TR71): inactive
- odorant receptor agonist call (UniProt Q7TRA3): inactive
- odorant receptor agonist call (UniProt Q7TRE4): inactive
- odorant receptor agonist call (UniProt Q7TRN9): inactive
- odorant receptor agonist call (UniProt Q7TRR8): inactive
- odorant receptor agonist call (UniProt Q7TRW1): inactive
- odorant receptor agonist call (UniProt Q8VEU7): inactive
- odorant receptor agonist call (UniProt Q8VF05): inactive

SMILES: CCCCCCCC(=O)[O-].[H+]
- odorant receptor agonist call (UniProt Q7TR71): inactive
- odorant receptor agonist call (UniProt Q7TRA3): inactive
- odorant receptor agonist call (UniProt Q7TRE4): inactive
- odorant receptor agonist call (UniProt Q7TRM0): inactive
- odorant receptor agonist call (UniProt Q7TRN9): active
- odorant receptor agonist call (UniProt Q7TRR8): inactive
- odorant receptor agonist call (UniProt Q7TRW1): inactive
- odorant receptor agonist call (UniProt Q8VEU7): inactive
- odorant receptor agonist call (UniProt Q8VF05): inactive

SMILES: CCCCCCC(=O)[O-].[H+]
- odorant receptor agonist call (UniProt Q7TR71): inactive
- odorant receptor agonist call (UniProt Q7TRA3): inactive
- odorant receptor agonist call (UniProt Q7TRE4): inactive
- odorant receptor agonist call (UniProt Q7TRM0): inactive
- odorant receptor agonist call (UniProt Q7TRN9): active
- odorant receptor agonist call (UniProt Q7TRR8): inactive
- odorant receptor agonist call (UniProt Q7TRW1): inactive
- odorant receptor agonist call (UniProt Q8VEU7): inactive
- odorant receptor agonist call (UniProt Q8VF05): inactive

SMILES: CC(=O)C1(C)CC2=C(CCCC2(C)C)CC1C (stereo not given)
- odorant receptor agonist call (UniProt Q7TR79): inactive
- odorant receptor agonist call (UniProt Q7TRX0): inactive

SMILES: CCCCCOC(=O)CCCCC
- odorant receptor agonist call (UniProt Q7TR71): inactive
- odorant receptor agonist call (UniProt Q7TR79): inactive
- odorant receptor agonist call (UniProt Q7TRA3): inactive
- odorant receptor agonist call (UniProt Q7TRE4): inactive
- odorant receptor agonist call (UniProt Q7TRW1): inactive
- odorant receptor agonist call (UniProt Q7TRX0): inactive
- odorant receptor agonist call (UniProt Q8VEU7): inactive
- odorant receptor agonist call (UniProt Q8VF05): inactive

SMILES: Cc1ccc(C(C)C)cc1
- odorant receptor agonist call (UniProt Q7TR79): inactive
- odorant receptor agonist call (UniProt Q7TRX0): inactive
